Activity calls are given as the source filed them. The rule behind the calls is not given here.
How the values were obtained:
HSC-2 [1] = assay: Cytotoxicity against human HSC2 cells after 48 hrs; type: functional; conditions: HSC-2, 48 h
HL-60 [2] = assay: Selectivity index, ratio of average CC50 for normal human cell line to CC50 for human HL-60 cells
HSC-4 [3] = assay: Cytotoxicity against human HSC4 cells after 48 hrs; type: functional; conditions: HSC-4, 48 h
[4] = Toxicity in mouse harboring P-388 cells; type: organism-based
HSC-4 [5] = assay: Selectivity index, ratio of average CC50 for normal human cell line to CC50 for human HSC4 cells
[6] = Toxicity in mouse harboring L1210 cells; type: organism-based
HSC-2 [7] = assay: Selectivity index, ratio of average CC50 for normal human cell line to CC50 for human HSC2 cells
HSC-3 [8] = assay: Selectivity index, ratio of average CC50 for normal human cell line to CC50 for human HSC3 cells
HL-60 [9] = assay: Cytotoxicity against human HL60 cells after 48 hrs; type: functional; conditions: HL-60, 48 h
HT-29 = assay: Anticancer activity against human HT-29 cells; type: functional, cell-based
HSC-3 [10] = assay: Cytotoxicity against human HSC3 cells after 48 hrs; type: functional; conditions: HSC-3, 48 h
[11] = Anticancer activity against human Molt4/C8 cells after 72 hrs; type: functional, cell-based; conditions: MOLT-4, 72 h
L1210 [12] = assay: Anticancer activity against mouse L1210 cells after 48 hrs; type: functional, cell-based; conditions: L1210, 48 h
Mus musculus [13] = assay: Toxicity in mouse assessed as mortality at 30 to 300 mg/kg, ip after 0.5 to 4 hrs; type: organism-based; design: dose 30-300 mg/kg, route intraperitoneal; conditions: in vivo
In short: (§1)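 Mice dosed intraperitoneally at 30, 100 and 300 mg/kg; animals observed for deaths and neurological deficit at 0.5 and 4 h after injection.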

CCRF-CEM [14] = assay: Anticancer activity against human CEM cells after 72 hrs; type: functional, cell-based
Mus musculus [15] = assay: Neurotoxicity in mouse at 30 to 300 mg/kg, ip after 0.5 hrs by rotarod method; type: toxicity, organism-based; design: dose 30-300 mg/kg, route intraperitoneal; conditions: in vivo
In short: (§2)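 Mice given 30, 100 and 300 mg/kg by intraperitoneal injection; animals scored for mortality and neurotoxicity at 0.5 and 4 h after dosing.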

Mus musculus [16] = assay: Neurotoxicity in mouse at 30 to 300 mg/kg, ip after 0.5 to 4 hrs by rotarod method; type: toxicity, organism-based; design: dose 30-300 mg/kg, route intraperitoneal; conditions: in vivo; in short: as §1
HCT-15 = assay: Anticancer activity against human HCT15 cells; type: functional, cell-based
RPMI-8226 = assay: Anticancer activity against human RPMI8226 cells; type: functional, cell-based
HCT-116 = assay: Anticancer activity against human HCT116 cells; type: functional, cell-based
COLO 205 = assay: Anticancer activity against human COLO205 cells; type: functional, cell-based
HL-60 [17] = assay: Induction of mitochondrial pathway-dependent apoptosis in human HL60 cells assessed as DNA fragmentation at 0.5 to 8 uM after 6 hrs by agarose gel electrophoresis; type: functional, cell-based
In short: (§3)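 Cells exposed 6 h to a range of concentrations; a UV-irradiated comparison was given 1 min of UV. Treated and control cells were then held 3 h in regular culture medium, after which DNA was extracted and run on 2% agarose gel electrophoresis.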

[18] = Cytotoxicity against human HPC cells after 48 hrs; type: cell-based
HL-60 [19] = assay: Anticancer activity against human HL60 cells; type: functional, cell-based
HSC-2 [20] = assay: Induction of mitochondrial pathway-dependent apoptosis in human HSC2 cells assessed as caspase 3 activation at 1 to 3 uM; type: functional, cell-based
In short: (§4)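 Caspase-3 activity measured in lysates of treated HL-60 and HSC-2 cells: 100 μg protein per assay, incubated 2 h with the substrate. Mean ± SD of three experiments.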

HCC 2998 = assay: Anticancer activity against human HCC2998 cells; type: functional, cell-based
[21] = Cytotoxicity against human HPLF cells after 48 hrs; type: cell-based
[22] = Cytotoxicity against human HGF cells after 48 hrs; type: cell-based
HL-60 [23] = assay: Induction of mitochondrial pathway-dependent apoptosis in human HL60 cells assessed as caspase 3 activation at 1 to 3 uM; type: functional, cell-based; in short: as §4
CCRF-CEM [24] = assay: Anticancer activity against human CCRF-CEM cells; type: functional, cell-based
HSC-2 [25] = assay: Induction of mitochondrial pathway-dependent apoptosis in human HSC2 cells assessed as DNA fragmentation at 0.5 to 8 uM after 6 hrs by agarose gel electrophoresis; type: functional, cell-based; in short: as §3
L1210 [26] = assay: Ratio of melphalan IC50 to compound IC50 for mouse L1210 cells; type: functional
K562 = assay: Anticancer activity against human K562 cells; type: functional, cell-based
CCRF-CEM [27] = assay: Ratio of melphalan IC50 to compound IC50 for human CEM cells; type: functional
MOLT-4 = assay: Ratio of melphalan IC50 to compound IC50 for human Molt4/C8 cells; type: functional
SW-620 = assay: Anticancer activity against human SW620 cells; type: functional, cell-based
KM12 = assay: Anticancer activity against human KM12 cells; type: functional, cell-based
Mus musculus [28] = assay: Neurotoxicity in mouse at 30 to 300 mg/kg, ip after 4 hrs by rotarod method; type: toxicity, organism-based; design: dose 30-300 mg/kg, route intraperitoneal; conditions: in vivo; in short: as §2

SMILES | CC50 (HSC-2 [1]) [µM] | Ratio (HL-60 [2]) | CC50 (HSC-4 [3]) [µM] | Ratio (HSC-4 [5]) | Ratio (HSC-2 [7]) | Ratio (HSC-3 [8]) | IC50 (HT-29) [µM] | IC50 [11] [µM] | IC50 (L1210 [12]) [µM] | Activity (Mus musculus [13]) | IC50 (CCRF-CEM [14]) [µM] | IC50 (HCT-15) [µM] | IC50 (HCT-116) [µM] | IC50 (COLO 205) [µM] | IC50 (HL-60 [19]) [µM] | IC50 (HCC 2998) [µM] | IC50 (CCRF-CEM [24]) [µM] | IC50 (K562) [µM] | IC50 (SW-620) [µM] | IC50 (KM12) [µM] | further results
N[C@@H](Cc1ccc(N(CCCl)CCCl)cc1)C(=O)O [MELPHALAN] | 8.7 | 150 | 32 | 6.6 | 24.1 | 8.4 | 46.8 |  |  |  |  |  |  |  |  |  |  |  |  |  | LD50 [4]: 21.7 mg/kg; LD50 [6]: 21.7 mg/kg; CC50 (HL-60 [9]): 1.4 µM; CC50 (HSC-3 [10]): 25 µM
Cc1ccc(/C=C2\CN(C(=O)CCSCCS(=O)(=O)O)C/C(=C\c3ccc(C)cc3)C2=O)cc1 |  |  |  |  |  |  |  | 79.7 | 198 | Non-toxic | 194 |  |  |  |  |  |  |  |  |  | Activity (Mus musculus [15]): Toxic
O=C1/C(=C/c2ccc([N+](=O)[O-])cc2)CN(C(=O)CCSCCS(=O)(=O)O)C/C1=C\c1ccc([N+](=O)[O-])cc1 |  |  |  |  |  |  |  | 6.98 | 11.4 | Non-toxic | 7.44 |  |  |  |  |  |  |  |  |  | Activity (Mus musculus [16]): Non-toxic
O=C1/C(=C/c2ccc([N+](=O)[O-])cc2)CN(C(=O)CCSCCO)C/C1=C\c1ccc([N+](=O)[O-])cc1 | 0.34 | 13.3 | 0.38 | 15.5 | 17.3 | 8.5 | 0.1 | 0.49 | 3.92 | Non-toxic | 0.48 | 0.21 | 0.11 | 0.06 | 0.1 | 0.28 | 0.04 | 0.06 | 0.07 | 0.17 | IC50 (RPMI-8226): 0.02 µM; Activity (Mus musculus [16]): Non-toxic; Activity (HL-60 [17]): Active; CC50 at 48 h [18]: 5.8 µM; Activity (HSC-2 [20]): inactive; CC50 at 48 h [21]: 6.4 µM; CC50 at 48 h [22]: 5.4 µM; Activity (HL-60 [23]): Active; Activity (HSC-2 [25]): inactive; Ratio IC50 (L1210 [26]): 96; CC50 (HL-60 [9]): 0.44 µM; Ratio IC50 (CCRF-CEM [27]): 5.1; Ratio IC50 (MOLT-4): 6.7; CC50 (HSC-3 [10]): 0.69 µM
O=c1[nH]cc(F)c(=O)[nH]1 [FLUOROURACIL] |  |  |  |  |  |  | 10.2 |  |  |  |  | 9.71 | 8.51 | 4.17 | > 100 | 13.5 | 33.1 | 2.4 | > 100 | 8.32 | 
COc1ccc(/C=C2\CN(C(=O)CCSCCS(=O)(=O)O)C/C(=C\c3ccc(OC)cc3)C2=O)cc1 |  |  |  |  |  |  | 41.7 | 156 | 227 | Non-toxic | 199 | > 100 | 33.1 | > 100 | > 100 | 30.9 | > 100 | 55 | 38 | 30.2 | IC50 (RPMI-8226): 24.5 µM; Activity (Mus musculus [28]): Toxic; Activity (Mus musculus [15]): Toxic
